Bioassay records as filed in PubChem BioAssay.
Compounds with a hit are over-represented: about 2.9% of the library has one in this group of screens.
MC4R barr agon – activates human MC4R beta-arrestin recruitment; U2OS MC4R beta-arrestin complementation, luminescence; percent of melanotan II response, DMSO zero; activation, % at 8.9 µM; 360,000 compounds, 0.98% hits;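 active = activation above a per-plate cutoff, the mean activation of sample wells on that plate plus 3 SD, cut at about 8% in these data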
Target sequence (P32245 whole entry, looked up): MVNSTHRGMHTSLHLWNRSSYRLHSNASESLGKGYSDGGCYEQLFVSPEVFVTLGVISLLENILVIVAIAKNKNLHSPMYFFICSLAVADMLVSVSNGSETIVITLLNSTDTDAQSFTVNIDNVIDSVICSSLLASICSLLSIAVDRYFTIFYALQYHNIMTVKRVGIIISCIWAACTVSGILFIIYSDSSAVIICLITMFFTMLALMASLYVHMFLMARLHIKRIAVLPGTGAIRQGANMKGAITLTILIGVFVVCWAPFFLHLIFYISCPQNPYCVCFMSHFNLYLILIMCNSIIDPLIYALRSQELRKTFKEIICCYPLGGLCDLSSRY
GalR3 antagonist – antagonists of human GalR3 | O60755 | HEK293 GalR3-CNG cAMP membrane potential fluorescence; galR3 body fused to GalR1 C-terminus | inhibition, % at 3 µM | 360,000 compounds, 0.44% hits | AID 651719;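 active = inhibition above the screen-wide average plus 3 SD, cut at about 13% in these data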;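 also: forskolin and galanin both at EC90 stimulate the cells; cAMP rise reported by CNG channel membrane potential dye signal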
Target sequence (O60755 1-299 limits assumed): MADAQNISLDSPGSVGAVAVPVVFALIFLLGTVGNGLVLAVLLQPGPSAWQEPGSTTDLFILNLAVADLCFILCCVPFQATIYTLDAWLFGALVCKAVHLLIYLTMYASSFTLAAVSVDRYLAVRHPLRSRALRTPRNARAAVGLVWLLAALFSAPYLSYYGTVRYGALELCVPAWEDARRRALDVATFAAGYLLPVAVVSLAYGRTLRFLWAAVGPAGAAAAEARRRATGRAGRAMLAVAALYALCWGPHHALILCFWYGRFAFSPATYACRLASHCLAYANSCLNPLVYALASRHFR
Efflux pump inh – blocks antifungal efflux pumps in multiplex yeast assay. S. cerevisiae Candida pump triplex, Nile Red efflux. inhibition, % at 10 µM. AID 485275. 330,000 compounds, 0.44% hits;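 active = plate passing quality check with inhibition over a set limit, or well fluorescence over plate mean plus 4 SD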;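 also: Nile Red retained in pooled yeast measured as flow cytometry median fluorescence; higher means more Nile Red kept so more efflux inhibition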
TAG inh – reduces triacylglycerol accumulation in H9c2 cells. Nile Red lipid (TAG) fluorescence; cells loaded with 200 µM oleic acid. inhibition, % at 12.5 µM. 230,000 compounds, 0.66% hits;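 active = pattern-corrected inhibition of lipid staining of at least 50% with the nuclear-stain viability signal not falling by more than 50%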
Calb FLC – C. albicans growth modulation with fluconazole; growth inhibition, % (no concentration beside the values); 300,000 compounds, 0.57% hits; C. albicans CaCi-2 + fluconazole, Alamar Blue growth, 48 h;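 active = growth inhibition above about 58% in most replicates, limit read from the data, passing the limit was not always enough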;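 also: all wells also contain fluconazole at 8 µg/ml as a sub-toxic cotreatment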
MC4R antagonist – human MC4R antagonism in cAMP assay; P32245; 360,000 compounds, 0.48% hits; inhibition, % at 6.5 µM; MC4R-expressing cells, MTII-stimulated cAMP, LANCE TR-FRET;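 active = inhibition above its plate's cutoff, the mean of tested wells on that plate plus 3 SD, cut at about 29% in these data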
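system = U2OS cells with stable human MC4R expression | also added = Melanotan II challenge after compound preincubation | dosing = one concentration, 6.5 µM nominal | incubation = compound 30 min, challenge 1 h, detection 1 h | measured by = TR-FRET with Eu-cAMP and labeled anti-cAMP, 671 nm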
Yeast cmpd fluor – compound fluorescence in yeast efflux pump counter-screen; shares compounds with Efflux pump inh; S. cerevisiae AD/pABC3, flow cytometry; fluorescence ratio to DMSO, % at 10 µM; 1,700 compounds, 4% hits;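 active = fluorescence ratio to DMSO above its plate's cutoff, the plate mean ratio plus 5 SD, cut at about 210% in these data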;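 also: unstained yeast with no Nile Red so the signal is compound autofluorescence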
CaMdr1 efflux inh – Candida Mdr1 efflux pump inhibition | inhibition, % at 10 µM | S. cerevisiae AD/CaMDR1, Nile Red efflux, flow cytometry | AID 588518 | 1,700 compounds, 1% hits | shares compounds with Efflux pump inh; in the data active = inhibition above about 26%;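 also: higher means more Nile Red retained so more efflux inhibition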
CaCdr2 efflux inh – inhibitors of Candida albicans Cdr2 efflux pump; shares compounds with Efflux pump inh; S. cerevisiae AD/CaCDR2, Nile Red retention, flow cytometry; Nile Red retention ratio vs DMSO, % at 10 µM; 1,700 compounds, 4% hits; in the data active = Nile Red retention ratio vs DMSO above about 190%;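 also: higher ratio means more blocking of Cdr2 efflux of the dye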
CaCdr1 efflux inh – inhibitors of Candida albicans Cdr1 efflux pump; shares compounds with Efflux pump inh; S. cerevisiae AD/CaCDR1, Nile Red efflux, flow cytometry; inhibition, % at 10 µM; 1,700 compounds, 1% hits;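 active = inhibition above the screen-wide mean plus twice its standard deviation, cut at about 32% in these data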
Hits are given with their value; - = inactive; . = no result shown.

SMILES	MC4R barr agon	GalR3 antagonist	Efflux pump inh	TAG inh	Calb FLC	MC4R antagonist	Yeast cmpd fluor	CaMdr1 efflux inh	CaCdr2 efflux inh	CaCdr1 efflux inh
CCc1nc2ccc(C(=O)N(C)Cc3ccco3)cn2c1N(CC)Cc1cccc(Br)c1	-	-	.	-	.	-	.	.	.	.
NC1=NC[C@@H](Cc2ccc(O)cc2)N1CCCCC1CCCCC1	-	-	1.0	-	-	-	-	-	-	-
Cc1ccc(C(=O)NCC(=O)OCc2csc(-c3ccccc3)n2)cc1	-	-	6.8	.	-	-	-	-	-	-
CC(=O)OCC(=O)C1(O)CCC2C3CCC4=CC(=O)CCC4(C)C3(F)C(O)CC21C (configuration not stated)	-	-	.	-	.	-	.	.	.	.
CN(C)C(=O)c1ccc(NC(=O)c2ccc(-c3ccc(Cl)cc3)o2)cc1	-	-	0.6	-	.	-	-	-	-	-
CC1=C(C(=O)N(C(C)C)C(C)C)CC(CC(=O)NCc2cccs2)C(=O)N1CCCN1CCCC1=O (configuration not stated)	.	-	.	.	.	.	.	.	.	.
CCC(C)Oc1cc(-c2ccnc(Nc3cccc(Cl)c3)n2)ccn1 (configuration not stated)	-	-	-	-	-	-	.	.	.	.
CCOc1ccccc1/C=C/c1onc(C)c1S(=O)(=O)N1CCC(C(=O)N(CC)CC)CC1	-	-	0.2	.	-	-	-	-	-	-
c1ccc(C(c2ccccc2)c2noc(CN3CCC(c4ccncc4)CC3)n2)cc1	-	-	5.2	-	-	-	-	-	-	-
Cc1ccc(C)c(N=Nc2ccc(O)c3ncccc23)c1	-	-	-	108.3	107.9	-	.	.	.	.
CC1(C)C(/C=C/C=C/C=C/C=C2\N(CCCCS(=O)(=O)O)c3ccc4ccccc4c3C2(C)C)=[N+](CCCCS(=O)(=O)[O-])c2ccc3ccccc3c21	-	.	-	-	.	-	.	.	.	.
O=Cc1ccc(-c2ccccc2C(=O)O)o1	-	-	-	.	-	-	.	.	.	.
COc1cc2c(cc1NC(=O)CSc1nnc(Cc3cccs3)n1Cc1ccco1)oc1ccccc12	-	.	-	.	-	-	-	-	-	-
CCSc1nc2c(c(=O)[nH]1)C(c1ccncc1)C(C(=O)OC(C)C)=C(C)N2 (configuration not stated)	-	-	0.4	-	-	-	-	-	-	-
O=C(C[C@@H]1CC[C@H](NC(=O)c2ccc3c(c2)OCO3)[C@@H](CO)O1)NCc1ccc(F)cc1	.	-	.	.	.	.	.	.	.	.
CC(C)(C)n1nnnc1C(c1cc2ccccc2o1)N1CCCCC1 (configuration not stated)	.	-	.	.	.	.	.	.	.	.
COc1ccc(-c2csc(N(Cc3ccccc3)C(=O)COc3ccc(Cl)cc3)n2)cc1	-	-	-	.	-	-	.	.	.	.
COC(=O)C[C@@H]1CC[C@H](NC(=O)CC2CC2)[C@@H](CO)O1	.	-	.	.	.	.	.	.	.	.
O=C(/C=C/c1ccc(Cl)cc1)NCCCN1CCOCC1	-	-	-	-	-	-	.	.	.	.
CC1CCN(Cc2c(C(=O)N/N=C/c3ccc(OC(C)C)cc3)nnn2-c2nonc2N)CC1	-	-	0.4	.	-	-	-	-	-	-
Cn1cc(Br)c(C(=O)NNC(=O)c2ccc(Cl)cc2)n1	-	-	8.9	.	-	-	-	-	-	-
CCOC(=O)c1ccc(CSc2nnc(N)s2)cc1	-	-	1.8	-	-	-	-	-	-	-
CCOC(=O)/C(C#N)=C/C1=C(N2CCOCC2)C(C)(C)OCC1	-	-	0.9	-	-	-	-	-	-	-
CC(=O)Nc1ccc(-c2ccnc3c2CC(C)(C(=O)Nc2cccc(C(F)(F)F)c2)O3)cc1 (configuration not stated)	-	-	.	-	.	-	.	.	.	.
Cc1nc2ccc(NC(=O)Cc3ccc4c(c3)OCCO4)cc2s1	-	-	8.2	-	-	-	-	-	-	-
SMILES	MC4R barr agon	GalR3 antagonist	Efflux pump inh	TAG inh	Calb FLC	MC4R antagonist	Yeast cmpd fluor	CaMdr1 efflux inh	CaCdr2 efflux inh	CaCdr1 efflux inh
Cc1ccccc1C(=O)N1CCC[C@@H]1C(=O)N1CCC[C@H]1C(=O)NCc1ccncc1	.	-	.	.	.	.	.	.	.	.
C=CCN(CC=C)Cc1cc(=O)oc2cc(C)cc(C)c12	.	-	.	.	.	.	.	.	.	.
CCOC(=O)c1oc2ccc(S(=O)(=O)N3CCOCC3)cc2c1C	-	-	-	.	-	-	.	.	.	.
Cc1ccc(S(=O)(=O)N2CCOCC2)cc1NC(=O)COC(=O)c1ccc(Br)o1	-	-	.	-	.	-	.	.	.	.
COc1ccc(CNC(=O)/C=C/C(=O)O)cc1OC	-	-	5.5	.	-	-	-	-	-	-
CCOc1ccc2[nH]c(=O)c(CN(Cc3ccco3)Cc3nnnn3Cc3ccccc3)cc2c1	-	-	-	.	-	-	.	.	.	.
Cc1ccc(CNS(=O)(=O)c2c(C(=O)N3CCCCC3)c(C)n(C)c2C)o1	-	-	-	.	-	-	.	.	.	.
COc1ccc(CNC(=O)C(=O)NCC2OCCN2S(=O)(=O)c2ccc(OC)c(OC)c2)cc1 (configuration not stated)	-	-	-	-	-	-	-	-	-	-
COc1ccc(C(=O)CSc2nnc(CNc3ccc(C)cc3C)n2Cc2ccco2)cc1	-	-	1.1	-	-	-	-	-	-	-
O=C(NC(=S)Nc1ccc2[nH]c(=O)[nH]c2c1)c1ccccc1Cl	-	-	6.2	-	-	-	-	-	-	-
O=CNc1cc(-c2ccc(C(=O)NC3CC3)cc2)cn2c(-c3ccc(F)cc3)cnc12	-	-	.	-	.	-	.	.	.	.
CCC[C@H](CN[C@@H](CNC)[C@H](C)CC)NCCc1cc(C(F)(F)F)cc(C(F)(F)F)c1	-	-	-	-	-	-	.	.	.	.
CCc1c(C)nc2cc(-c3cc(OC)cc(OC)c3)nn2c1N1CCN(CCN2CCOCC2)CC1	-	-	1.6	-	-	-	-	-	-	-
CN1CCN(C(=O)c2ccccc2-c2ccccc2C(=O)O)CC1	-	-	6.7	.	-	-	-	-	-	-
CNc1ncn(-c2c(C)cccc2C)c(=O)n1	.	-	.	.	.	.	.	.	.	.
Cc1[nH]c2ccccc2c1CC(=O)Nc1ccc(Nc2ccccc2)cc1	.	-	.	.	.	.	.	.	.	.
COc1ccc(-c2sc3cc4c(cc3c2-c2ccc(OCCN3CCCCC3)cc2)OCO4)cc1	-	.	-	-	.	-	-	-	-	-
